Test results from ChEMBL document CHEMBL4177693, “Design, synthesis, and biological evaluation of thieno[2,3-d]pyrimidine derivatives as novel dual c-Met and VEGFR-2 kinase inhibitors” (Bioorg Med Chem, 2017).

Experiments:
[1] = system: BaF3; assay: Antiproliferative activity against mouse BAF3 cells harboring […] at 1 uM after 72 hrs by CCK-8 assay relative to control; assay type: functional; details: BaF3, 72 h
Method in brief: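 Murine BaF3 cells expressing TPR-Met (c-Met-dependent) were plated in RPMI 1640 with 10% FBS. Serial compound dilutions or 0.1% DMSO were added the following day, and cells were incubated a further 72 h before CCK-8 read-out. IC50 was fitted by nonlinear regression; single-point percent inhibition was tested at 1 μM.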

[2] = system: HUVEC; assay: Antiproliferative activity against human VEGF-stimulated HUVEC cells at 1 uM after 120 hrs by CCK-8 assay relative to control; assay type: functional
Method in brief: (§1)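 HUVECs were plated in human endothelial serum-free medium. The next day, serial dilutions of compound or 0.1% DMSO vehicle were added, with 60 ng/mL recombinant human VEGF to drive proliferation for 120 h. Viability was read by CCK-8. IC50 came from nonlinear regression; percent inhibition was also scored at a single 1 μM concentration.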

[3] = system: HUVEC; assay: Antiproliferative activity against human VEGF-stimulated HUVEC after 120 hrs by CCK-8 assay; assay type: functional, cell-based; method in brief: as §1

| Compound | inhibition at 1 µM [1] | inhibition at 1 µM [2] | IC50 [3] |
| --- | --- | --- | --- |
| Cc1c(C(=O)Nc2ccc(F)cc2)sc2ncnc(Oc3ccc(NC(=O)C4(C(=O)Nc5ccc(F)cc5)CC4)cc3F)c12 | 26.7% | 32.9% |  |
| CCOC(=O)c1sc2ncnc(Oc3ccc(NC(=O)C4(C(=O)Nc5ccc(F)cc5)CC4)cc3F)c2c1C | 16.4% | 12.7% |  |
| Cc1c(C(=O)NC2CC2)sc2ncnc(Oc3ccc(NC(=O)C4(C(=O)Nc5ccc(F)cc5)CC4)cc3F)c12 | 26.6% | 13.7% |  |
| COC(=O)c1sc2ncnc(Oc3ccc(NC(=O)C4(C(=O)Nc5ccc(F)cc5)CC4)cc3F)c2c1C | 18.1% | 4.56% |  |
| COc1cc2nccc(Oc3ccc(NC(=O)C4(C(=O)Nc5ccc(F)cc5)CC4)cc3)c2cc1OC [CABOZANTINIB] | 97.7% | 72.8% |  |
| Cc1c(C(=O)N2CCSCC2)sc2ncnc(Oc3ccc(NC(=O)C4(C(=O)Nc5ccc(F)cc5)CC4)cc3F)c12 | 23% | 15.5% |  |
| Cc1c(C(=O)NCCC(C)C)sc2ncnc(Oc3ccc(NC(=O)C4(C(=O)Nc5ccc(F)cc5)CC4)cc3F)c12 | 86.6% | 27.5% |  |
| Cc1c(C(=O)NCCN2CCOCC2)sc2ncnc(Oc3ccc(NC(=O)C4(C(=O)Nc5ccc(F)cc5)CC4)cc3F)c12 | 95.4% | 73.6% | 89 nM |
| Cc1c(C(=O)NCC#N)sc2ncnc(Oc3ccc(NC(=O)C4(C(=O)Nc5ccc(F)cc5)CC4)cc3F)c12 | 92.6% | 66.7% | 123 nM |
| Cc1c(C(=O)N2CCOCC2)sc2ncnc(Oc3ccc(NC(=O)C4(C(=O)Nc5ccc(F)cc5)CC4)cc3F)c12 | 61.5% | 10.8% |  |
| Cc1c(C(=O)NCCCN2CCOCC2)sc2ncnc(Oc3ccc(NC(=O)C4(C(=O)Nc5ccc(F)cc5)CC4)cc3F)c12 | 92.8% | 61.3% | 153 nM |
| Cc1c(C(=O)NCCS(C)(=O)=O)sc2ncnc(Oc3ccc(NC(=O)C4(C(=O)Nc5ccc(F)cc5)CC4)cc3F)c12 | 96% | 79.5% | 86 nM |
| COCCNC(=O)c1sc2ncnc(Oc3ccc(NC(=O)C4(C(=O)Nc5ccc(F)cc5)CC4)cc3F)c2c1C | 90.9% | 68.9% | 139 nM |
| CC(=O)N1CCN(C(=O)c2sc3ncnc(Oc4ccc(NC(=O)C5(C(=O)Nc6ccc(F)cc6)CC5)cc4F)c3c2C)CC1 | 61% | 23.8% |  |
| COCCCNC(=O)c1sc2ncnc(Oc3ccc(NC(=O)C4(C(=O)Nc5ccc(F)cc5)CC4)cc3F)c2c1C | 88.6% | 33.3% |  |
| Cc1c(C(=O)N2CCCCC2)sc2ncnc(Oc3ccc(NC(=O)C4(C(=O)Nc5ccc(F)cc5)CC4)cc3F)c12 | 20.3% | 10.5% |  |
| Cc1c(C(=O)N(C)C)sc2ncnc(Oc3ccc(NC(=O)C4(C(=O)Nc5ccc(F)cc5)CC4)cc3F)c12 | 60% | 24.4% |  |
| Cc1c(C(=O)OCc2ccccc2)sc2ncnc(Oc3ccc(NC(=O)C4(C(=O)Nc5ccc(F)cc5)CC4)cc3F)c12 | 10.5% | 6.17% |  |
| Cc1c(C(=O)O)sc2ncnc(Oc3ccc(NC(=O)C4(C(=O)Nc5ccc(F)cc5)CC4)cc3F)c12 | 2.13% | 8.72% |  |
| Cc1c(C(=O)NCCN2CCCC2)sc2ncnc(Oc3ccc(NC(=O)C4(C(=O)Nc5ccc(F)cc5)CC4)cc3F)c12 | 88.2% | 29.7% |  |
| Cc1c(C(=O)N2CCCC2)sc2ncnc(Oc3ccc(NC(=O)C4(C(=O)Nc5ccc(F)cc5)CC4)cc3F)c12 | 31.1% | 15.8% |  |
